Bioassay records as filed in PubChem.
LEDGF integ inh: blocks HIV-1 LEDGF/p75-dependent DNA integration | inhibition, % at 3.7 µM | AID 743269 | actives 0.64% (n = 370,000) | TR-FRET IN-LEDGF/p75 DNA integration, Eu/Cy5;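 active = inhibition above the screen-wide mean plus 3 SD, cut at about 13% in these data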;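 note: signal is the Cy5 over europium emission ratio at 671 and 618 nm; 0% = plate median of compound wells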
Rin1-Abl PPI inh: inhibitors of human Rin1-Abl protein interaction; AID 588664; inhibition, % at 7.35 µM; P00519+Q13671; TR-FRET Rin1/Abl binding, biochemical; actives 0.4% (n = 360,000); in the data active = inhibition above about 5%, passing the limit was not always enough
MBD2 DNA inh: MBD2-methylated oligo binding inhibition | Q9UBB5 | TR-FRET, MBD2 binding to methylated oligonucleotide | inhibition, % at 4.4 µM | actives 0.31% (n = 370,000); in the data active = inhibition above about 13%
TDP2 inh: TDP2 (human) inhibition, absorbance primary screen | recombinant TDP2, T5PNP hydrolysis, p-nitrophenol absorbance 415 nm | O95551 | AID 720702 | inhibition, % at 12.8 µM | actives 0.34% (n = 370,000);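 active = inhibition above the mean of all tested compounds plus 3 SD, set per campaign, cut at about 25% in these data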;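 note: 0% = DMSO with enzyme and 100% = buffer with substrate but no TDP2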
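Read-out basis: percent inhibition. System: recombinant human TDP2. Buffer or medium: Mg2+-containing Tris-HCl buffer, pH 7.5. Repeats: single replicate. Timing: reaction 2 h, 37 °C. Benchmarks: high control without enzyme, low control DMSO plus TDP2. Probe or stimulus: 5 mM T5PNP. Doses: 12.8 µM only. Measured by: epi absorbance of p-nitrophenol freed from T5PNP by hydrolysis.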
UHRF1 MBD2 ctr: blocks human UHRF1 binding to methylated DNA. inhibition, % at 4.4 µM. actives 0.75% (n = 370,000). UHRF1 binding to methylated oligo, TR-FRET. Q96T88; in the data active = inhibition above about 21%;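 note: UHRF1 SRA domain binding a hemimethylated CpG hairpin DNA probe; 0% = median of test compound wells and 100% = reference inhibitor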
Target sequence (Q96T88 whole entry, looked up, the tested form may be a part): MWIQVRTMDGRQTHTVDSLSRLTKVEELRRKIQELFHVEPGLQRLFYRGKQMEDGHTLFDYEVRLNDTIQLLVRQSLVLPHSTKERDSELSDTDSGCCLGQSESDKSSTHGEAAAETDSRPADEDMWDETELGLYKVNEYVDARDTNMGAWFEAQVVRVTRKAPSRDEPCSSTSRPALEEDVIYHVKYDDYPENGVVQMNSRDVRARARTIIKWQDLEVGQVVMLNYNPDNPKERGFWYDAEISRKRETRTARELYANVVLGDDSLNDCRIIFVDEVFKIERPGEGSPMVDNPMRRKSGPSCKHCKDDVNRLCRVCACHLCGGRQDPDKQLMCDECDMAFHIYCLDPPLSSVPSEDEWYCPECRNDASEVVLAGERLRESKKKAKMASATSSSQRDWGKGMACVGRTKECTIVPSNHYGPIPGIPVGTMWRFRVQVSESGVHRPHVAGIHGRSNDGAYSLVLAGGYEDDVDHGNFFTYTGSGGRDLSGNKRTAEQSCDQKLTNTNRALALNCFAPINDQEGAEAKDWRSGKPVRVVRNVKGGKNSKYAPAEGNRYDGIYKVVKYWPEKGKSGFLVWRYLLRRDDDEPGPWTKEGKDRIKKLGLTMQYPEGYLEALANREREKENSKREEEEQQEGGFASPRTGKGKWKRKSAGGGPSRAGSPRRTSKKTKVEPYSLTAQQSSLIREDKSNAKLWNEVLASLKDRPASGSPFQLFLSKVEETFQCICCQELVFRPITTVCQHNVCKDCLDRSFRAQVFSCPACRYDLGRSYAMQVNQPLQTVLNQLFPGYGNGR
Rin1-Abl confirm: Rin1-Abl interaction inhibition confirmation. AID 602124. inhibition, % at 7.35 µM. actives 49% (n = 1,300). shares compounds with Rin1-Abl PPI inh. TR-FRET Rin1-Abl binding, purified proteins
GFP quench-1: GFP fluorescence interference artifact | shares compounds with Rin1-Abl PPI inh | inhibitors/quenchers counterscreen | inhibition, % at 6.75 µM | actives 8.5% (n = 1,300);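 note: ABL1-eGFP fusion protein alone without its partner RIN1-SBP; 0% = protein with vehicle and 100% = wells lacking protein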
GFP quench dose: counter-screen for Rin1-Abl inhibitors: GFP quenchers, dose response; IC50, µM; GFP fluorescence interference/quenching counterscreen; 230 tested, under 10 active; shares compounds with Rin1-Abl PPI inh; call rule not given here;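 note: ABL1-eGFP fusion protein alone without its RIN1 binding partner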
GFP quench-2: counter-screen for Rin1-Abl interaction inhibitors: GFP fluorescence quenching. shares compounds with Rin1-Abl PPI inh. GFP fluorescence quenching counterscreen, biochemical. IC50, µM. 25 tested, under 10 active; call rule not given here
* hit, by the source's call; x = no result given. An excerpt weighted towards active compounds, which were near 1.9% of everything screened. Cut-off read from the data, not from the text of the source, unless noted: active = inhibition above about 6.5%; inactive = the rest.

SMILES | LEDGF integ inh | Rin1-Abl PPI inh | MBD2 DNA inh | TDP2 inh | UHRF1 MBD2 ctr | Rin1-Abl confirm | GFP quench-1 | others
Cc1ccc(Cl)cc1N1CCN(C(CC(C)C)c2nnnn2CC2CCCO2)CC1 (configuration not stated) | -3 | 7.4* | -2 | 0 | 0 | -2 | 1
O=C(Cc1ccc(NC(=O)C2CCN(C(=O)C3CCCC3)CC2)cc1)Nc1ccc(C(=O)N2CCOCC2)cc1 | 4 | 67* | 0 | 2 | 0 | 70* | -1 | GFP quench dose=>68;GFP quench-2=>68
CN1CCc2cccc3c2[C@@H]1Cc1ccc(O)c(O)c1-3 | x | 17* | x | x | x | 12* | 13*
O=C(C1=COCCO1)N(Cc1nnc(-c2ccccc2Cl)o1)C1CC1 | 1 | 8.2* | 2 | 7 | -4 | -1 | 1
CCOC(=O)c1ccc(CNC(=O)C(Cc2c[nH]c3ccccc23)NC(C)=O)o1 (configuration not stated) | 0 | 8.1* | -4 | -3 | 2 | 2 | -1
COC(=O)N1CCC[C@H]1c1cccc2[nH]cc(C)c12 | 1 | x | 6 | 1 | 1 | x | x
CCC(=O)N1CCc2cc(Br)c(S(=O)(=O)N3CCC(C(=O)NC(C)(C)C)CC3)cc21 | -1 | x | -1 | -3 | -1 | x | x
N#CCC[C@H]1CC[C@]2(CCCN(S(=O)(=O)c3ccccc3)C2)O1 | -2 | x | 9 | -5 | 3 | x | x
Cc1ccc(-n2c(SCc3cccc(F)c3)nnc2-c2cccc(C)c2)cc1 | 1 | x | 2 | -8 | 0 | x | x
CCCCSc1cc(=O)[nH]c(N)n1 | 3 | 29* | 0 | 6 | -1 | 21* | -2 | GFP quench dose=>68
CC(=O)c1ccc(OC(C)C)c(CN2CCCCC2)c1 | 0 | 8.6* | -2 | 1 | 1 | -1 | 0
O=C(NC1=N[C@@]2(C=C3CCCCC3n3c(=O)n(-c4ccccc4)c(=O)n32)CN1Cc1ccccc1)c1ccccc1 (some centres not stated) | -1 | x | 1 | 2 | 0 | x | x
CCOc1ccc2c(ccc(/C=C/c3cc(C)c4cccnc4c3O)[n+]2C)c1 | x | 40* | x | x | x | 56* | 59*
Nc1c(Cl)ncnc1N/N=C/c1ccccn1 | 1 | x | -7 | 6 | -12 | x | x
CCN(CC)CCNC(=O)c1cc(-c2ccco2)nc2ccccc12 | 4 | -2 | 0 | 2 | -5 | x | x
O=C(Nc1cccc(-c2nnc(-c3ccco3)o2)c1)c1ccccc1 | -1 | 10* | -1 | -7 | 4 | -2 | -2
O=C(CCNC(=O)c1ccc(Br)cc1)NCc1ccncc1 | 1 | 10* | -2 | -1 | 1 | 3 | 1
O=C1C=C(N2CCOCC2)c2cccc3cccc1c23 | 0 | 16* | -13 | 0 | -13 | -15 | 1
COc1ccc(C2CC(=O)C(c3cccc(C)c3)=CN2Cc2ccccc2)cc1 (configuration not stated) | 1 | x | 4 | -2 | 0 | x | x
CCOC(=O)C1CCN(C(=O)Nc2ccc(NC(=O)C3CCN(C(=O)OCC)CC3)cc2)CC1 | 2 | 14* | 7 | -1 | 2 | 11* | 0
CS(=O)(=O)N1CCC[C@]2(CC[C@@H](CCC#N)O2)C1 | -5 | x | -5 | -1 | 0 | x | x
CCOc1ccccc1N(C(=O)c1snc(C(N)=O)c1N)C(C(=O)NCC1CCCO1)c1ccc2ncccc2c1 (configuration not stated) | 1 | 21* | 0 | 8 | -1 | 29* | -1 | GFP quench dose=>68
CCn1c2ccccc2c2cc(NC(=O)c3cc4c(C)nn(-c5ccccc5)c4s3)ccc21 | 0 | x | -5 | -3 | 1 | x | x
CC(C)(C)OC(=O)N1CCC(C(=O)Nc2ccc(C(=O)N3CCCCC3)cc2)CC1 | 5 | 25* | -2 | -6 | 0 | 17* | 0 | GFP quench dose=>68
COc1ccccc1CCC(=O)Nc1cc(S(=O)(=O)N2CCOCC2)ccc1N1CCCC1 | 5 | 0 | 1 | 1 | -2 | x | x
SMILES | LEDGF integ inh | Rin1-Abl PPI inh | MBD2 DNA inh | TDP2 inh | UHRF1 MBD2 ctr | Rin1-Abl confirm | GFP quench-1 | others
Cc1ccc(NC2C(=O)NC(=O)NC2=O)cc1 | 0 | 17* | 2 | 4 | -7 | 16* | -1
CC(C)CNC1=CC(=O)CC(c2ccco2)C1 (configuration not stated) | 0 | 5.9* | 0 | -1 | 0 | 0 | 4
COc1ccc(OC)c(NC(=O)c2ccccc2N(Cc2ccccc2)C(=O)C(C)Cl)c1 (configuration not stated) | -2 | x | 2 | -1 | -4 | x | x
Cc1cnc(NC(=O)C(C)N2CCN(C)CC2)s1 (configuration not stated) | -5 | 6.7* | -2 | -1 | 1 | 1 | -1
Cc1ccc(NC(=O)Cn2nc(C(F)(F)F)c3c2CCC3)cc1 | -3 | 5.0* | 3 | 6 | 4 | 1 | -3
CC(=O)Nc1nn(C)c2nc3cc(C)ccc3cc12 | -4 | -4 | -10 | -10 | 0 | x | x
COCCCNC(=O)C[C@H]1C[C@@]2(C(=O)OC)C(=C[C@H](C(C)C)O[C@@H]2C2CC2)N(Cc2ccco2)C1=O | -1 | x | -5 | -10 | 0 | x | x
CN(C)CCCNCCCNC(=O)c1ccccn1 | 5 | -1 | 2 | 7 | -2 | x | x
CCCCCn1cc(CCC(=O)Nc2ccc(Oc3cccnc3)cc2)c2ccccc21 | 0 | x | -2 | -3 | -1 | x | x
CCOC(=O)CC1ON(C)C(=O)N1c1ccc(Cl)cc1Cl (configuration not stated) | 0 | 7.0* | -3 | 3 | 1 | 0 | -2
COc1ccccc1-c1nnc2n1N=C(c1ccc3c(c1)OCO3)CS2 | 3 | x | -5 | 1 | -1 | x | x
CCOc1c(Cl)cc(C(=O)Nc2ccccc2C(=O)O)cc1Cl | -3 | 13* | -3 | -14 | 1 | 19* | 1 | GFP quench dose=>68
C[C@H](CO)N1C[C@H](C)[C@@H](CN(C)Cc2ccc(Cl)c(Cl)c2)Oc2c(NC(=O)c3ccncc3)cccc2C1=O | 2 | 13* | -5 | -1 | 2 | 8.7* | 1
Cc1ccc(C(=O)N[C@H](C(=O)Nc2cc(Cl)cc(Cl)c2)C(C)C)cc1 | 2 | 5.8* | 3 | -3 | 5 | -1 | -1
